# The sample as a whole holds a higher share of hits than the screen did.
# T cruzi inh: inhibitors of intracellular T. cruzi growth, primary screen, luminescence, NIH3T3 host cells; T. cruzi beta-gal in NIH3T3, 90 h; inhibition, % (concentration not given with the values); 300,000 compounds, 1.4% hits; AID 1885, 2009;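 active means mean inhibition across valid replicates above about 55%, limit read from the data; inconclusive means mean below that limit but half or more replicates reach it; inactive means mean below it, under half of replicates reach it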;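 further: signal also drops with host cell toxicity which is not excluded here; higher percent means less beta-gal luminescence so fewer parasites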
#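 Assay system: NIH/3T3 host cells with β-galactosidase reporter T. cruzi; input: 5,000 host fibroblasts per well; compound: single 50 nL compound addition per well in DMSO; timing: ≥90 h infection period, 3 h prior cell attachment; measured by: GalScreen β-gal luminescence, detergent lysis, 60 min; evaluation: percent inhibition of parasite-derived β-gal signal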
# MPTP block: mitochondrial permeability transition pore inhibitors, primary screen, biochemical, isolated mouse mitochondria, absorbance. inhibition, % at 10 µM. Ca2+ swelling absorbance, 30 min. 360,000 compounds, 1.4% hits;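 active means inhibition of 50% or more, scaled per plate between neutral and stimulator controls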
# Redox H2O2 prof: compounds producing H2O2 with reducing agent – biochemical, NIH compound library profiling, artefact control for MLSCN library redox annotation, primary screen; DTT-dependent redox cycling H2O2, phenol red/HRP absorbance; 100% = 100 µM peroxide control, 0% = buffer; activation, % at 10 µM; 200,000 compounds, 0.03% hits; AID 878, 2007;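 active means activation of at least 50% relative to the plate's high and low controls in the primary single-dose screen; inactive means activation below 50%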;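 further: compound incubated with DTT at 0.8 mM final as the reducing agent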
# L major viab: Leishmania major promastigote growth inhibition, primary screen; Leishmania major promastigotes, resazurin fluorescence viability; inhibition, % at 10 µM; 200,000 compounds, 9% hits; AID 1063, 2008; in the data active means inhibition above about 50%;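 further: promastigotes grown with compound for 44 hours at 28 °C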
# Lipid droplet: inhibitors of hepatocyte lipid droplet formation, primary screen, imaging, high-throughput imaging, BODIPY stain; AML12 mouse hepatocytes, oleate lipid droplets; AID 1656, 2009; 240,000 compounds, 0.4% hits; inhibition, % at 6.5 µM;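 active means lipid droplet intensity inhibited by at least 50%, with more than 500 cells counted; inconclusive means wells with under 300 cells, treated as cytotoxic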
#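 Technique: fluorescence imaging, 20x objective, two fields per well / Assay system: AML12 hepatocytes (mouse) / Measure: % inhibition of lipid droplet signal / Doses: 6.5 µM single-point dosing / Incubation: overnight exposure / Reagent: 100 µM oleic acid challenge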
# A number is an active result; 0 = inactive; ? = inconclusive; - = no result given; ! = repeats disagree.
SMILES,T cruzi inh,MPTP block,Redox H2O2 prof,L major viab,Lipid droplet
Cc1[nH]c2ccccc2c1CCN(Cc1cccnc1)C(=S)Nc1cccc(F)c1,58,0,0,100,0
O=C(CCCC(=O)N(c1ccc2c(c1)OCCO2)C(C(=O)NC1CCCCC1)c1ccc(F)cc1)Nc1ccccn1 (stereo unspecified),0,0,0,0,-
COc1ccc(NC(=O)CN(C)CC(=O)N(C)C2(C#N)CCC(C)CC2)cc1 (stereo unspecified),-,0,-,-,-
O=C(N/N=C/c1ccc(-c2cccc([N+](=O)[O-])c2)o1)c1ccc([N+](=O)[O-])cc1,0,0,0,64,0
C/C(=N\NC(=O)Cc1ccc(Cl)cc1)c1ccccc1O,63,0,-,-,0
CC1(C)CC(=O)C(=Cc2cn(-c3ccccc3)nc2-c2ccc(Cl)cc2)C(=O)C1,0,0,0,68.7,-
Nc1ccc(-c2nc3ccc([N+](=O)[O-])cc3[nH]2)cc1,0,0,0,82.6,0
CCN(CC)S(=O)(=O)c1ccc(Nc2nc3ccccc3n3nnnc23)cc1,0,0,0,67,0
O=[N+]([O-])c1ccc(OCCN2CCNCC2)cc1,58,0,0,99,0
Cc1cccc(NC(=O)CSCC(=O)Nc2cc(Cl)ccc2N2CCN(C)CC2)c1,59,0,-,-,0
NS(=O)(=O)c1ccc(CCNC(=O)Nc2ccc(Cl)c(Cl)c2)cc1,0,0,0,76,0
COc1ccc2cnn(CCOc3cc(C)ccc3C(C)C)c(=O)c2c1OC,0,0,0,95,0
CN1/C(=C\C=N\NC(=O)c2ccc(O)cc2)C(C)(C)c2ccccc21,0,0,0,85.6,0
COC(=O)c1ccc(NC(=S)N(Cc2cccnc2)Cc2ccco2)cc1,72.6,0,0,100.2,0
O=C(NCCN1CCCC1)c1ccc(Cl)cc1,0,0,0,0,0
CCOC(=O)CNC(=S)N(Cc1ccccc1)Cc1cccnc1,0,0,0,0,0
CC(=O)Nc1cccc(Cn2cccn2)c1,0,-,0,0,0
NC(=O)c1ccsc1NC(=O)COC(=O)c1cnccn1,-,0,-,-,-
CCOc1ccc(S(=O)(=O)N2CCN(c3ccc(OC)cc3)CC2)c2cccnc12,0,0,0,0,-
CC1CCCCN1CC(O)COCCC12CC3CC(CC(C3)C1)C2 (stereo unspecified),0,0,0,94,0
c1ccc(-c2nc3nc4ccccc4nc3n2Cc2ccco2)cc1,0,0,0,0,-
COc1ccc(Cl)cc1N(CC(=O)NC(C)(C)C)S(=O)(=O)c1ccc(C)c([N+](=O)[O-])c1,0,0,0,96,0
COc1ccc(C2NC(=O)N(CCCC(=O)O)C(C)=C2C(=O)OCc2ccccc2)cc1 (stereo unspecified),0,-,-,-,-
Cn1c(=O)n(C)c2cc(N3CCOCC3)c(NC(=O)c3ccc(F)cc3)cc21,0,0,-,-,0
Cc1cccc(CN2CCN(Cc3nc4c(s3)CCCC4)CC2CCO)n1 (stereo unspecified),0,0,0,0,0
SMILES,T cruzi inh,MPTP block,Redox H2O2 prof,L major viab,Lipid droplet
CCOc1cc(S(=O)(=O)NC2CCCC2)ccc1Cl,-,0,0,0,0
Cn1c(Cc2cccc3ccccc23)nnc1SCC(=O)N1CCN(c2ccccc2)CC1,0,0,0,58,-
Cc1cccc(C)c1C(O)c1ncc(-c2ccc(F)cc2)[nH]1 (stereo unspecified),-,0,-,-,-
CCN(CC)C(=O)Cn1cc(S(=O)(=O)CC(=O)Nc2ccc(F)cc2)c2ccccc21,0,0,-,-,0
CCCS(=O)(=O)N1CCN(C2Cc3ccccc3C2)CC1,0,0,-,-,0
Cc1occc1C(=O)N=Nc1c(O)n(C)c2ccccc12,0,0,0,71,0
O=C(NCC(c1ccco1)N1CCN(c2ccccc2F)CC1)c1ccc2c(c1)OCO2 (stereo unspecified),0,0,-,-,-
O=C(Nc1ccccc1F)c1ccc2ncsc2c1,0,0,-,-,0
CC1=C/C(=N\NC(=S)Nc2cccnc2)CC(C)(C)C1,0,0,0,99,0
O=C(CN(c1ccc2c(c1)OCCO2)S(=O)(=O)c1ccccc1)NCC1CCCO1 (stereo unspecified),0,0,0,0,0
COc1ccc2cc(C(=O)/C=C/c3cc(OC)c(O)c(OC)c3)ccc2c1,0,0,-,-,0
O=C(NCCCN1CCOCC1)c1ccc2nc(Cc3ccccc3F)oc2c1,0,0,-,-,0
CCOC(=O)NC1Cc2ccccc2C1Sc1ccccn1 (stereo unspecified),0,0,-,-,-
CC1(C)Cc2c(sc3nc(SCC(=O)NCc4ccco4)n(-c4ccccc4)c(=O)c23)CS1,0,0,0,53,0
CCCn1c(N)c(N(CCOC)C(=O)Cc2ccc(S(=O)(=O)N3CCOCC3)s2)c(=O)[nH]c1=O,0,0,-,-,-
O=C1CS(=O)(=O)N(Cc2cccc(F)c2)c2ccc(Br)cc21,-,0,-,-,-
COc1ccccc1-c1c(-c2ccc(OCC(=O)NN)cc2O)n[nH]c1C(F)(F)F,0,0,0,87.2,0
COc1cc(NC(=O)c2cc3ccccc3cc2O)c(OC)cc1Cl,0,0,-,-,0
CCc1ccc(-c2c(C)sc(NC(=O)C3CCC3)c2C#N)cc1,0,0,0,50.4,0
O=C1ON=C(c2ccc(Cl)cc2)/C1=C/c1ccc(O)cc1,0,-,0,65,0
Cc1ccc(S(=O)(=O)Cn2nnnc2C(C(C)C)N2CCN(c3nc4ccccc4s3)CC2)cc1 (stereo unspecified),56,0,0,99,0
O=C(NC1CCCCC1)C(c1ccc2ncccc2c1)N(Cc1ccccc1)C(=O)c1cccs1 (stereo unspecified),0,0,0,0,0
Cc1ccc(C(=O)NC2CC3CCC(C2)N3Cc2ccco2)cc1 (stereo unspecified),0,0,0,57,0
O=C(Nc1ccc2c(c1)OCO2)C1CCN(C(=O)c2ccc(Br)cc2)CC1,0,0,0,0,0
C=CCn1cc(/C=N\NC(=O)c2cc3c(ccc4ccccc43)o2)c2ccccc21,0,0,0,100,-
O=C(Oc1c(Cl)cc(Cl)c2cccnc12)c1ccco1,68,0,0,98,0
N#CC1=C(N)OC2=C(CC/C2=C\c2ccc(F)cc2)C1c1ccc(F)cc1 (stereo unspecified),0,-,0,100,0
O=[N+]([O-])c1nn(-c2ccc3c(c2)OCCO3)n(O)c1=NC1CCCC1,90,0,0,0,0
CC1CC(C)CN(CCOc2cccc(Cl)c2Cl)C1 (stereo unspecified),0,0,0,90.7,0
COC(=O)c1ccc(C(C(=O)NC2CCCCC2)N(Cc2ccccc2)C(=O)Cc2cccs2)cc1 (stereo unspecified),0,0,0,99,0

# Compound activity: PubChem BioAssay, several laboratories
